Article PMC8154016 (ACS Omega, 2021)

Assays:
[1] = tested on: MCF-7 (breast) cancer cell line; test: MTT assay, cell viability, MCF-7; assay type: cell-based; conditions: Homo sapiens, MCF7, 48 h, read-out: Cell viability (%) MCF-7 (breast), 100 μg/μL concentration of compound, 48 h, MTT, mean ± SD in triplicate
How it was run: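 Human MCF-7 breast cancer cells grown in DMEM with 10% FBS and 1% penicillin–streptomycin at 37 °C, 5% CO2, humidified. Test compound in DMSO (under 1% final) added at various dilutions for 48 h. MTT (5 mg/mL stock) then added for 240 min at 37 °C. Formazan dissolved in DMSO and absorbance read at 490 nm. Percent viability calculated; triplicate, mean ± SD.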

[2] = tested on: A549 (lung) cancer cell line; test: MTT assay, cell viability and IC50, A549; assay type: cell-based; conditions: Homo sapiens; for viability: A549, 48 h, read-out: Cell viability (%) A549 (lung), 100 μg/μL concentration of compound, 48 h, MTT, mean ± SD in triplicate
How it was run: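 A549 human lung cancer cells were grown in DMEM with 10% FBS and 1% penicillin–streptomycin at 37 °C in humidified 5% CO2. Cells were seeded in 96-well plates and exposed for 48 h to serial dilutions of the test compound in DMSO (<1% final). MTT (5 mg/mL solution as added) was applied for 240 min at 37 °C. Formazan was dissolved in DMSO and A490 read for % viability. Triplicate; mean ± SD.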

Structure (SMILES)	viability [1]	viability [2]	IC50 ([2]; A549, read-out: IC50 (μM) A549 (lung))
Cn1c(=O)c2c(ncn2CC(=O)O)n(C)c1=O [Acefylline, Theophylline-7-acetic acid, reference compound]	86.3 ± 11.8%	–	–
Cn1c(=O)c2c(ncn2Cc2nnc(SCC(=O)Nc3ccccc3)n2-c2ccccc2)n(C)c1=O [Compound 11a, 2-(5-((1,3-Dimethyl-2,6-dioxo-2,3-dihydro-1H-purin-7(6H)-yl)methyl)-4-phenyl-4H-1,2,4-triazol-3-ylthio)-N-phenylacetamide]	34.7 ± 2.49%	59.6 ± 1.36%	–
Cn1c(=O)c2c(ncn2Cc2nnc(SCC(=O)Nc3ccc(Cl)cc3Cl)n2-c2ccccc2)n(C)c1=O [Compound 11b, N-(2,4-Dichlorophenyl)-2-(5-((1,3-dimethyl-2,6-dioxo-2,3-dihydro-1H-purin-7(6H)-yl)methyl)-4-phenyl-4H-1,2,4-triazol-3-ylthio)acetamide]	69.4 ± 7.05%	52.6 ± 5.07%	–
Cc1ccc(NC(=O)CSc2nnc(Cn3cnc4c3c(=O)n(C)c(=O)n4C)n2-c2ccccc2)c(C)c1 [Compound 11c, 2-(5-((1,3-Dimethyl-2,6-dioxo-2,3-dihydro-1H-purin-7(6H)-yl)methyl)-4-phenyl-4H-1,2,4-triazol-3-ylthio)-N-(2,4-dimethylphenyl)acetamide]	38.7 ± 2.07%	26.1 ± 1.86%	–
Cn1c(=O)c2c(ncn2Cc2nnc(SCC(=O)Nc3ccc(Cl)c(Cl)c3)n2-c2ccccc2)n(C)c1=O [Compound 11d, N-(3,4-Dichlorophenyl)-2-(5-((1,3-dimethyl-2,6-dioxo-2,3-dihydro-1H-purin-7(6H)-yl)methyl)-4-phenyl-4H-1,2,4-triazol-3-ylthio)acetamide]	38.1 ± 4.04%	46.2 ± 1.42%	–
Cn1c(=O)c2c(ncn2Cc2nnc(SCC(=O)Nc3ccc(F)cc3)n2-c2ccccc2)n(C)c1=O [Compound 11e, 2-(5-((1,3-Dimethyl-2,6-dioxo-2,3-dihydro-1H-purin-7(6H)-yl)methyl)-4-phenyl-4H-1,2,4-triazol-3-ylthio)-N-(4-fluorophenyl)acetamide]	54.8 ± 4.88%	52.1 ± 3.66%	–
Cn1c(=O)c2c(ncn2Cc2nnc(SCC(=O)Nc3ccccc3Cl)n2-c2ccccc2)n(C)c1=O [Compound 11f, N-(2-Chlorophenyl)-2-(5-((1,3-dimethyl-2,6-dioxo-2,3-dihydro-1H-purin-7(6H)-yl)methyl)-4-phenyl-4H-1,2,4-triazol-3-ylthio)acetamide]	72.8 ± 6.35%	55.4 ± 4.11%	–
Cc1ccc(NC(=O)CSc2nnc(Cn3cnc4c3c(=O)n(C)c(=O)n4C)n2-c2ccccc2)cc1 [Compound 11g, 2-(5-((1,3-Dimethyl-2,6-dioxo-2,3-dihydro-1H-purin-7(6H)-yl)methyl)-4-phenyl-4H-1,2,4-triazol-3-ylthio)-N-p-tolylacetamide]	31.8 ± 3.16%	21.7 ± 1.6%	1.25 ± 1.6 µM
Cc1ccc(NC(=O)CSc2nnc(Cn3cnc4c3c(=O)n(C)c(=O)n4C)n2-c2ccccc2)cc1C [Compound 11h, 2-(5-((1,3-Dimethyl-2,6-dioxo-2,3-dihydro-1H-purin-7(6H)-yl)methyl)-4-phenyl-4H-1,2,4-triazol-3-ylthio)-N-(3,4-dimethylphenyl)acetamide]	33.2 ± 2.77%	55.4 ± 4.6%	–
Cn1c(=O)c2c(ncn2Cc2nnc(SCC(=O)Nc3ccccc3F)n2-c2ccccc2)n(C)c1=O [Compound 11j, 2-(5-((1,3-Dimethyl-2,6-dioxo-2,3-dihydro-1H-purin-7(6H)-yl)methyl)-4-phenyl-4H-1,2,4-triazol-3-ylthio)-N-(2-fluorophenyl)acetamide]	63.7 ± 3.54%	67.5 ± 4.27%	–
